Non-standard residues stand in square brackets, D forms with d. Residues, ends and D or L forms follow the SMILES beside them.
Tests used:
[1] = system: CHO-K1; assay: Evaluated for inhibition of ET-1 induced Calcium channel [Ca+2]i in CHO-K1 cells transfected with the rat ETA-expression plasmid DNA at 10E-6M; Low inhibition; assay type: functional, cell-based
Outline: (§1)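 Rat ETA receptor plasmid transfected into CHO-K1 cells by lipofection. Cells preloaded with fura-2 AM, then stimulated with ET-1 at 10^-7 M. The rise in [Ca2+]i was read ratiometrically, with excitation at 340/380 nm and emission at 510 nm. The ET-1 response alone was set as 100%, and inhibition by compounds is expressed relative to it.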

[2] = Evaluated for inhibition of ET-1 induced Calcium channel [Ca+2]i in CHO-K1 cells transfected with the rat ETA-expression plasmid DNA at 10E-6M; assay type: functional; outline: as §1
[3] = Evaluated for inhibition of ET-1 induced Calcium channel [Ca+2]i in CHO-K1 cells transfected with the rat ETA-expression plasmid DNA at 10E-6M; range- 50-70%; assay type: functional; outline: as §1
[4] = Evaluated for inhibition of ET-1 induced Calcium channel [Ca+2]i in CHO-K1 cells transfected with the rat ETA-expression plasmid DNA at 10 nM; assay type: functional; outline: as §1
[5] = Evaluated for inhibition of ET-1 induced Calcium channel [Ca+2]i in CHO-K1 cells transfected with the rat ETA-expression plasmid DNA; assay type: functional, cell-based; outline: as §1

Structure (SMILES)	inhibition [1]	inhibition at 1 µM [2] [%]	also measured
CC1(c2ccccc2)c2cc(C(=O)O)sc2C(=O)c2c1c1ccccc1n2Cc1ccc(O)cc1 (configuration not stated)	Weak inhibition	–	–
Cn1c2c(c3ccccc31)C(C)(c1ccc(OCCCC(=O)O)cc1)c1cc(C(=O)O)sc1C2=O (configuration not stated)	–	> 75	–
CC1(c2cccc(O)c2)c2cc(C(=O)O)sc2C(=O)c2c1c1ccccc1n2Cc1ccccc1 (configuration not stated)	–	–	inhibition at 1 µM [3]: < 70%
CCCOc1ccc2c(c1)[C@@H](c1ccc(OC)cc1OCC(=O)O)[C@H](C(=O)O)[C@H]2c1ccc2c(c1)OCO2 [SB-209670]	–	–	inhibition at 0.01 µM [4]: ~85%
CC(C)C[C@@H]1NC(=O)[C@@H](C(C)C)NC(=O)[C@@H]2CCCN2C(=O)[C@@H](CC(=O)O)NC(=O)[C@@H](Cc2c[nH]c3ccccc23)NC1=O [BQ-123] (cyclo(L[dW][dD]P[dV]))	–	~60	–
Cn1c2c(c3ccccc31)C(C)(c1cccc(CC(=O)O)c1)c1cc(C(=O)O)sc1C2=O (configuration not stated)	–	> 75	–
Cn1c2c(c3ccccc31)C(C)(c1cccc(CCCC(=O)O)c1)c1cc(C(=O)O)sc1C2=O (configuration not stated)	–	> 75	–
COc1ccc(C2(C)c3cc(C(=O)O)sc3C(=O)c3c2c2ccccc2n3Cc2ccccc2)cc1 (configuration not stated)	Weak inhibition	–	–
COc1cccc(C2(C)c3cc(C(=O)O)sc3C(=O)c3c2c2ccccc2n3C)c1 (configuration not stated)	–	–	inhibition at 1 µM [3]: < 70%
CC1(c2ccccc2)c2cc(C(=O)O)sc2C(=O)c2c1c1ccccc1n2Cc1ccc(OCC(=O)O)cc1 (configuration not stated)	Weak inhibition	–	–
Cn1c2c(c3ccccc31)C(C)(c1ccc(OCC(=O)O)cc1)c1cc(C(=O)O)sc1C2=O (configuration not stated)	–	> 75	–
COc1cccc(C2(C)c3cc(C(=O)O)sc3C(=O)c3c2c2ccccc2n3Cc2ccccc2)c1 (configuration not stated)	Weak inhibition	–	–
CC1(c2cccc(CC(=O)O)c2)c2cc(C(=O)O)sc2C(=O)c2c1c1ccccc1n2Cc1ccccc1 (configuration not stated)	Weak inhibition	–	–
COc1ccc(Cn2c3c(c4ccccc42)C(C)(c2ccccc2)c2cc(C(=O)O)sc2C3=O)cc1 (configuration not stated)	Weak inhibition	–	–
CC1(c2ccc(OCC(=O)O)cc2)c2cc(C(=O)O)sc2C(=O)c2c1c1ccccc1n2Cc1ccccc1 (configuration not stated)	–	–	inhibition at 1 µM [3]: < 70%
CC1(c2ccc(O)cc2)c2cc(C(=O)O)sc2C(=O)c2c1c1ccccc1n2Cc1ccccc1 (configuration not stated)	–	> 75	IC50 [5]: ~10 nM
